# Calls of active or inactive are those of the source. The rule behind the calls is not given here. Where a SMILES comes first, the peptide text is derived from it. Bridges are numbered along the chain shown (N, C = ends).
# What was measured:
# [1] = biological target: T1, SPRY domain-containing SOCS box protein 2 (Mus musculus) (UniProt O88838); test: Binding affinity to recombinant GST-tagged mouse SPSB2 (12 to 224 residues) expressed in Escherichia coli BL21 (DE3) assessed as association rate by SPR analysis
# T1 sequence (whole entry): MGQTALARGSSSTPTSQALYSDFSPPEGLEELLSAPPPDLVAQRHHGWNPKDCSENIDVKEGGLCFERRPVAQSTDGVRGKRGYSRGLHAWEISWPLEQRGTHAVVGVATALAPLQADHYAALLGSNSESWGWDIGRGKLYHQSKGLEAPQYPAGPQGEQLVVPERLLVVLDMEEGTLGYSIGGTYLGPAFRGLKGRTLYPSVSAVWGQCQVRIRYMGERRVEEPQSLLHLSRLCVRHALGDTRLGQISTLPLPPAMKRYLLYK
# Outline: (§1)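 SPSB2 amine-coupled to a CM5 sensor chip. Peptidomimetics flowed over at increasing concentrations in running buffer (10 mM HEPES, 150 mM NaCl, 3 mM EDTA, 0.05% Tween 20, pH 7.4) at 25 °C. Sensorgrams fitted to a single-site binding model.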
# [2] = biological target: T1, SPRY domain-containing SOCS box protein 2 (Mus musculus); test: Binding affinity to recombinant GST-tagged mouse SPSB2 (12 to 224 residues) expressed in Escherichia coli BL21 (DE3) assessed as dissociation rate by SPR analysis; outline: as §1
# Mus musculus = organism: Mus musculus; test: Inhibition of recombinant GST-tagged mouse SPSB2 (12 to 224 residues) expressed in Escherichia coli BL21 (DE3)/ full length iNOS (unknown origin) interaction in LPS/IFN-gamma-stimulated mouse BMDM assessed as reduction in iNOS level preincubated for 2 hrs measured after 1 hr by Western blot analysis
# Outline: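 Lysates of cultured murine BMDM incubated 2 h with 2.5 μg/mL GST-SPSB2 SPRY domain or GST alone, with or without 10 μM peptidomimetic. Then 1 h with glutathione Sepharose beads to pull down the complex. Bound iNOS detected by reducing SDS-PAGE, anti-iNOS immunoblot and ECL. Membrane reprobed with anti-GST to check loading.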
# [3] = biological target: T1, SPRY domain-containing SOCS box protein 2 (Mus musculus); test: Binding affinity to mouse 5-F-Trp-SPSB2 assessed as downward shift of Trp207 residue resonance at protein to compound molar ratio of 1:5 by 19F-NMR spectroscopy
# Outline: (§2)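 19F NMR of 5F-Trp-labelled SPSB2 with added peptidomimetic, recorded at 30 °C and 564 MHz on a cryoprobe tuned to 19F.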
# [4] = biological target: T2, SPRY domain-containing SOCS box protein 2 (Mus musculus, UniProt O88838); test: Binding affinity to recombinant GST-tagged mouse SPSB2 (12 to 224 residues) expressed in Escherichia coli BL21 (DE3) by ITC method
# T2 sequence (O88838 whole entry): T1 sequence (whole entry)
# Outline: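 ITC at 25 °C in 50 mM phosphate pH 7.4, 150 mM NaCl. Cell held 50 μM SPSB2, buffer-exchanged on a PD-10 column; syringe held compound from a 5 mM stock. Stirred at 1000 rpm. One 0.2 μL injection, then 29 injections of 1 μL. KD and ΔH from a nonlinear least-squares fit to a one-set-of-sites (1:1) model.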
# [5] = biological target: T2, SPRY domain-containing SOCS box protein 2; test: Binding affinity to recombinant GST-tagged mouse SPSB2 (12 to 224 residues) expressed in Escherichia coli BL21 (DE3) by SPR analysis; outline: as §1
# [6] = biological target: T1, SPRY domain-containing SOCS box protein 2 (Mus musculus); test: Potency index, ratio of Ac-DINNNNH2 Kd to compound Kd for recombinant GST-tagged mouse SPSB2 (12 to 224 residues) expressed in Escherichia coli BL21 (DE3) by SPR analysis
# [7] = biological target: T1, SPRY domain-containing SOCS box protein 2 (Mus musculus); test: Ratio of Kd for recombinant GST-tagged mouse SPSB2 (12 to 224 residues) expressed in Escherichia coli BL21 (DE3) by ITC method to Kd for recombinant GST-tagged mouse SPSB2 (12 to 224 residues) expressed in Escherichia coli BL21 by SPR analysis
# [8] = biological target: T1, SPRY domain-containing SOCS box protein 2 (Mus musculus); test: Binding affinity to mouse 5-F-Trp-SPSB2 assessed as induction of sharpening of Trp207 resonance by measuring increase in peak height at protein to compound molar ratio of 1:5 by 19F-NMR spectroscopy; outline: as §2
Compound,K [1] [×10⁵ /M/s],K [2] [×10⁻² /s],Inhibition of SPSB2-iNOS interaction (qualitative) (Mus musculus),Activity [3],Kd [4] [nM],Kd [5] [nM],other results
CC[C@H](C)[C@@H]1NC(=O)[C@@H](CC(=O)O)OCC(=O)N(C)NC(=O)[C@H](CC(N)=O)NC(=O)[C@H](CC(N)=O)NC(=O)[C@@H](CC(N)=O)NC1=O,11.9,8,Active,Active,,,
CC[C@H](C)[C@@H]1NC(=O)[C@@H](CC(=O)O)OCC(=O)N(C)NC(=O)[C@H](CC(N)=O)NC(=O)[C@H](CC(N)=O)NC(=O)[C@H](CC(N)=O)NC1=O,,,,,83,99,
CC[C@H](C)[C@@H]1NC(=O)[C@@H](CC(=O)O)OCc2ccccc2NC(=O)[C@H](CC(N)=O)NC(=O)[C@H](CC(N)=O)NC(=O)[C@@H](CC(N)=O)NC1=O,8.6,2,Active,Active,,,Ratio [6]: 10; Ratio [7]: 1.5
CC[C@H](C)[C@@H]1NC(=O)[C@@H](CC(=O)O)NC(=O)c2ccccc2NC(=O)[C@H](CC(N)=O)NC(=O)[C@H](CC(N)=O)NC(=O)[C@@H](CC(N)=O)NC1=O,11,6,Active,Active,,,

# Now from value to compound, other results behind:
K [1] [×10⁵ /M/s],K [2] [×10⁻² /s],Inhibition of SPSB2-iNOS interaction (qualitative) (Mus musculus),Activity [3],Kd [4] [nM],Kd [5] [nM],Compound,other results
,,,,13,,H-KEEKDINNNVKKT-OH,
,,,,45,29,CC[C@H](C)[C@@H]1NC(=O)[C@@H](CC(=O)O)OCc2ccccc2NC(=O)[C@H](CC(N)=O)NC(=O)[C@H](CC(N)=O)NC(=O)[C@H](CC(N)=O)NC1=O,
,,,,49,54,CC[C@H](C)[C@@H]1NC(=O)[C@H](CC(=O)O)NC(=O)c2ccccc2NC(=O)[C@H](CC(N)=O)NC(=O)[C@H](CC(N)=O)NC(=O)[C@H](CC(N)=O)NC1=O,
,,,,442,465,CC[C@H](C)[C@@H]1NC(=O)[C@H](CC(=O)O)OCCNC(=O)[C@H](CC(N)=O)NC(=O)[C@H](CC(N)=O)NC(=O)[C@H](CC(N)=O)NC1=O,
4.7,26,Active,inactive,,,CC[C@@H](C)[C@@H]1NC(=O)[C@H](CC(=O)O)OCCNC(=O)[C@@H](CC(N)=O)NC(=O)[C@@H](CC(N)=O)NC(=O)[C@@H](CC(N)=O)NC1=O,Activity [8]: 25%
,,,Active,,,CC[C@H](C)[C@@H]1NC(=O)[C@H](CC(=O)O)NC(=O)[C@H](C(C)C)NC(=O)[C@@H](NC(C)=O)CSSC[C@@H](C(N)=O)NC(=O)[C@H](CC(N)=O)NC(=O)[C@H](CC(N)=O)NC(=O)[C@H](CC(N)=O)NC1=O (Ac-CVDINNNC-NH2; disulfide 1-8),
